Reference: ChEMBL document CHEMBL1142953, “Calcitonin gene-related peptide analogues with aza and indolizidinone amino acid residues reveal conformational requirements for antagonist activity at the human calcitonin gene-related peptide 1 receptor” (J Med Chem, 2007)
The source made the active and inactive calls. The calls are words filed in the database; no cut-off is given here. Where a SMILES comes first, the peptide text is derived from it.

Key:
Type in all cases: functional, cell-based
[1] = target: Calcitonin gene-related peptide type 1 receptor (Homo sapiens) (UniProt Q16602); assay: Antagonist activity against human CGRP1 expressed in HEK293 cells assessed as inhibition of human alpha-CGRP-promoted cAMP production upto 100 uM
Calcitonin gene-related peptide type 1 receptor (Homo sapiens), sequence (Q16602 whole entry): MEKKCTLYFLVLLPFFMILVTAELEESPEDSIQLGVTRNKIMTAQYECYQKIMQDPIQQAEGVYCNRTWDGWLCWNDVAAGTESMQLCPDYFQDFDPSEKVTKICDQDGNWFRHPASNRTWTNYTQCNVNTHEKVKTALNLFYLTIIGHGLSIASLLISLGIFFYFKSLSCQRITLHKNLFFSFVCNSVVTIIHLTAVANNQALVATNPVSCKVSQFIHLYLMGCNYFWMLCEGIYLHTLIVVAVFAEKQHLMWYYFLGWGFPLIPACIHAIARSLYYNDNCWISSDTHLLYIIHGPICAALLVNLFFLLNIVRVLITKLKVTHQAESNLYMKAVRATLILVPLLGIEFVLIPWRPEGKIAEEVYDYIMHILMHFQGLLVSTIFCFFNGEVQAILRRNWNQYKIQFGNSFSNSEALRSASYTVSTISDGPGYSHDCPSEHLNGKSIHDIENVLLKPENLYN
Method in brief: (§1)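 HEK293 cells stably expressing CRLR, seeded at 5000 cells/well. Cells preincubated with peptide analogues for 15 min at 37 °C, then stimulated with 0.5 nM α-CGRP for 15 min at 37 °C. cAMP measured with a fluorescence-based kit. Peptides tested up to 100 µM. At least three independent experiments in triplicate, analysed by nonlinear curve fitting; mean ± SEM.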

[2] = target: Calcitonin gene-related peptide type 1 receptor (Homo sapiens) (UniProt Q16602); assay: (§2) Antagonist activity against human CGRP1 expressed in HEK293 cells assessed as inhibition of human alpha-CGRP-promoted cAMP production; parameters: concentration or dose not given beside the values; details: concentration not given here; method in brief: as §1
[3] = target: Calcitonin gene-related peptide type 1 receptor (Homo sapiens) (UniProt Q16602); assay: Partial agonist activity at human CGRP1 expressed in HEK293 cells assessed by measuring cAMP production upto 1 uM
Method in brief: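 HEK293 cells stably expressing CRLR were exposed to CGRP27-37 analogues up to 1 µM without α-CGRP. cAMP production was measured with a fluorescence-based kit as the read-out.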

[4] = target: Calcitonin gene-related peptide type 1 receptor (Homo sapiens, UniProt O60894+Q16602); assay: as §2; method in brief: as §1
Calcitonin gene-related peptide type 1 receptor, sequence (Q16602 whole entry, one chain of several): as the sequence (Q16602 whole entry) above

Compound	Activity [1]	inhibition [2] [%]	Activity [3]	IC50 [4] [nM]
C[C@H](NC(=O)[C@H](Cc1ccccc1)NC(=O)[C@@H]1CCCN1C(=O)CNC(=O)[C@@H]1CC[C@@H]2CC[C@H](NC(=O)[C@@H](NC(=O)[C@@H]3CCCN3)[C@H](C)O)C(=O)N21)C(=O)N[C@@H](Cc1ccccc1)C(N)=O	inactive	–	–	–
CC(C)[C@H](NC(=O)[C@H](CC(=O)O)NC(=O)[C@@H](NC(=O)[C@@H]1CCCN1C(=O)[C@@H](NC(=O)[C@@H](N)Cc1ccccc1)C(C)C)[C@@H](C)O)C(=O)NCC(=O)N1CCC[C@H]1C(=O)N[C@@H](Cc1ccccc1)C(=O)N[C@@H](C)C(=O)N[C@@H](Cc1ccccc1)C(N)=O	–	68	inactive	–
CC(C)[C@H](NC(=O)[C@H](CC(=O)O)NC(=O)[C@@H](NC(=O)[C@@H]1CCCN1C(=O)[C@@H](NC(=O)[C@@H](N)Cc1ccccc1)C(C)C)[C@@H](C)O)C(=O)N[C@H]1C[C@H]2CCC[C@@H](C(=O)N[C@@H](Cc3ccccc3)C(=O)N[C@@H](C)C(=O)N[C@@H](Cc3ccccc3)C(N)=O)N2C1=O	inactive	–	inactive	–
CC(C)[C@H](NC(=O)[C@H](CC(=O)O)NC(=O)[C@@H](NC(=O)C1CCCN1)[C@@H](C)O)C(=O)NCC(=O)N[C@H]1C[C@H]2C[C@@H](c3ccccc3)C[C@@H](C(=O)N[C@@H](C)C(=O)N[C@@H](Cc3ccccc3)C(N)=O)N2C1=O (stereo partly drawn)	inactive	–	–	–
H-PTDVGPFAF-NH2	–	81	–	776
CC(C)[C@H](NC(=O)[C@H](CC(=O)O)NC(=O)[C@@H](NC(=O)[C@@H]1CCCN1)[C@@H](C)O)C(=O)NCC(=O)N1CCC[C@H]1C(=O)N[C@@H](Cc1ccccc1)C(=O)NN(C)C(=O)N[C@@H](Cc1ccccc1)C(N)=O (HELM PEPTIDE1{P.T.D.V.G.P.F.[CN(N[*:1])C(=O)[*:2]].F.[am]}$$$$V2.0)	inactive	–	–	–
CC(C)[C@H](NC(=O)[C@H](CC(=O)O)NC(=O)[C@@H](NC(=O)[C@@H]1CCCN1C(=O)[C@@H](NC(=O)[C@@H](N)Cc1ccccc1)C(C)C)[C@@H](C)O)C(=O)NCC(=O)N1CCC[C@H]1C(=O)N[C@@H](Cc1ccccc1)C(=O)NN(C)C(=O)N[C@@H](Cc1ccccc1)C(N)=O	–	–	–	3550
CC(C)[C@H](NC(=O)[C@H](CC(=O)O)NC(=O)[C@@H](NC(=O)[C@@H]1CCCN1C(=O)[C@@H](NC(=O)[C@@H](N)Cc1ccccc1)C(C)C)[C@@H](C)O)C(=O)NNC(=O)N1CCC[C@H]1C(=O)N[C@@H](Cc1ccccc1)C(=O)N[C@@H](C)C(=O)N[C@@H](Cc1ccccc1)C(N)=O	–	–	–	67.6
CC(C)[C@H](NC(=O)[C@H](CC(=O)O)NC(=O)[C@@H](NC(=O)[C@@H]1CCCN1C(=O)[C@@H](NC(=O)[C@H](N)Cc1ccccc1)C(C)C)[C@@H](C)O)C(=O)NNC(=O)N1CCC[C@H]1C(=O)N[C@@H](Cc1ccccc1)C(=O)N[C@@H](C)C(=O)N[C@@H](Cc1ccccc1)C(N)=O	–	70	inactive	–
CC(C)[C@H](NC(=O)[C@H](CC(=O)O)NC(=O)[C@@H](NC(=O)[C@@H]1CCCN1C(=O)[C@@H](NC(=O)[C@@H](N)Cc1ccccc1)C(C)C)[C@@H](C)O)C(=O)N[C@H]1CC[C@H]2CC[C@@H](C(=O)N[C@@H](Cc3ccccc3)C(=O)N[C@@H](C)C(=O)N[C@@H](Cc3ccccc3)C(N)=O)N2C1=O	–	70	inactive	107
CC(C)[C@H](NC(=O)[C@@H](N)Cc1ccccc1)C(=O)N1CCC[C@@H]1C(=O)N[C@H](C(=O)N[C@@H](CC(=O)O)C(=O)N[C@H]1C[C@H]2CCC[C@@H](C(=O)N3CCC[C@H]3C(=O)N[C@@H](Cc3ccccc3)C(=O)N[C@@H](C)C(=O)N[C@@H](Cc3ccccc3)C(N)=O)N2C1=O)[C@H](C)O	inactive	–	inactive	–
CC(C)[C@H](NC(=O)[C@H](CC(=O)O)NC(=O)[C@@H](NC(=O)[C@@H]1CCCN1C(=O)[C@@H](NC(=O)[C@H](N)Cc1ccccc1)C(C)C)[C@@H](C)O)C(=O)NCC(=O)N1CCC[C@H]1C(=O)N[C@@H](Cc1ccccc1)C(=O)NN(C)C(=O)N[C@@H](Cc1ccccc1)C(N)=O	–	51	inactive	–
CC(C)[C@H](NC(=O)[C@H](CC(=O)O)NC(=O)[C@@H](NC(=O)C1CCCN1C(=O)[C@@H](NC(=O)[C@@H](N)Cc1ccccc1)C(C)C)[C@@H](C)O)C(=O)NCC(=O)N[C@H]1C[C@H]2C[C@@H](c3ccccc3)C[C@@H](C(=O)N[C@@H](C)C(=O)N[C@@H](Cc3ccccc3)C(N)=O)N2C1=O (stereo partly drawn)	inactive	–	inactive	–
CC(C)[C@H](NC(=O)N(CC(=O)O)NC(=O)[C@@H](NC(=O)[C@@H]1CCCN1C(=O)[C@@H](NC(=O)[C@@H](N)Cc1ccccc1)C(C)C)[C@@H](C)O)C(=O)NCC(=O)N1CCC[C@H]1C(=O)N[C@@H](Cc1ccccc1)C(=O)N[C@@H](C)C(=O)N[C@@H](Cc1ccccc1)C(N)=O (HELM PEPTIDE1{F.V.P.T.[O=C(O)CN(N[*:1])C(=O)[*:2]].V.G.P.F.A.F.[am]}$$$$V2.0)	–	59	inactive	380
CC(C)[C@H](NC(=O)[C@H](CC(=O)O)NC(=O)[C@@H](NC(=O)[C@@H]1CCCN1C(=O)[C@@H](NC(=O)[C@H](N)Cc1ccccc1)C(C)C)[C@@H](C)O)C(=O)NCC(=O)N1CCC[C@H]1C(=O)NN(Cc1ccccc1)C(=O)N[C@@H](C)C(=O)N[C@@H](Cc1ccccc1)C(N)=O	–	69	inactive	–
CC(C)[C@H](NC(=O)[C@@H](N)Cc1ccccc1)C(=O)N1CCC[C@H]1C(=O)N[C@H](C(=O)N[C@H]1C[C@H]2CCC[C@@H](C(=O)NCC(=O)N3CCC[C@H]3C(=O)N[C@@H](Cc3ccccc3)C(=O)N[C@@H](C)C(=O)N[C@@H](Cc3ccccc3)C(N)=O)N2C1=O)[C@H](C)O	inactive	–	inactive	–
CC(C)[C@H](NC(=O)N(CC(=O)O)NC(=O)[C@@H](NC(=O)[C@@H]1CCCN1)[C@@H](C)O)C(=O)NCC(=O)N1CCC[C@H]1C(=O)N[C@@H](Cc1ccccc1)C(=O)N[C@@H](C)C(=O)N[C@@H](Cc1ccccc1)C(N)=O (HELM PEPTIDE1{P.T.[O=C(O)CN(N[*:1])C(=O)[*:2]].V.G.P.F.A.F.[am]}$$$$V2.0)	inactive	–	–	–
CC(C)[C@H](NC(=O)[C@H](CC(=O)O)NC(=O)[C@@H](NC(=O)[C@@H]1CCCN1)[C@@H](C)O)C(=O)NCC(=O)N1CCCN1C(=O)N[C@@H](Cc1ccccc1)C(=O)N[C@@H](C)C(=O)N[C@@H](Cc1ccccc1)C(N)=O (HELM PEPTIDE1{P.T.D.V.G.[O=C(N1CCCN1[*:1])[*:2]].F.A.F.[am]}$$$$V2.0)	–	68	–	4470
CC(C)[C@H](NC(=O)[C@H](CC(=O)O)NC(=O)[C@@H](NC(=O)[C@@H]1CCCN1C(=O)[C@@H](NC(=O)[C@@H](N)Cc1ccccc1)C(C)C)[C@@H](C)O)C(=O)NCC(=O)N[C@H]1C[C@H]2CCC[C@@H](C(=O)N[C@@H](C)C(=O)N[C@@H](Cc3ccccc3)C(N)=O)N2C1=O	inactive	–	inactive	–
CC(C)[C@H](NC(=O)[C@H](CC(=O)O)NC(=O)[C@@H](NC(=O)[C@@H]1CCCN1C(=O)[C@@H](NC(=O)[C@@H](N)Cc1ccccc1)C(C)C)[C@@H](C)O)C(=O)NCC(=O)N1CCC[C@@H]1C(=O)N[C@@H](Cc1ccccc1)C(=O)N[C@H]1C[C@H]2C[C@@H](c3ccccc3)C[C@@H](C(N)=O)N2C1=O	inactive	–	inactive	–
CC(C)[C@H](NC(=O)[C@H](CC(=O)O)NC(=O)[C@@H](NC(=O)[C@@H]1CCCN1)[C@@H](C)O)C(=O)NCC(=O)N1CCCC1C(=O)N[C@@H](Cc1ccccc1)C(=O)N[C@H]1C[C@H]2C[C@@H](c3ccccc3)C[C@@H](C(N)=O)N2C1=O (stereo partly drawn) (HELM PEPTIDE1{P.T.D.V.G.[O=C(C1CCCN1[*:1])[*:2]].F.[NC(=O)[C@@H]1C[C@H](c2ccccc2)C[C@@H]2C[C@H](N[*:1])C(=O)N21]}$$$$V2.0)	inactive	–	–	–
CC(C)[C@H](NC(=O)[C@H](CC(=O)O)NC(=O)[C@@H](NC(=O)[C@@H]1CCCN1)[C@@H](C)O)C(=O)NCC(=O)N1CCC[C@H]1C(=O)NN(Cc1ccccc1)C(=O)N[C@@H](C)C(=O)N[C@@H](Cc1ccccc1)C(N)=O (HELM PEPTIDE1{P.T.D.V.G.P.[O=C(N(Cc1ccccc1)N[*:1])[*:2]].A.F.[am]}$$$$V2.0)	inactive	–	–	–
CC(C)[C@H](NC(=O)[C@H](CC(=O)O)NC(=O)[C@@H](NC(=O)[C@@H]1CCCN1)[C@@H](C)O)C(=O)NCC(=O)N[C@H]1C[C@H]2CCC[C@@H](C(=O)N[C@@H](C)C(=O)N[C@@H](Cc3ccccc3)C(N)=O)N2C1=O	inactive	–	–	–
CC(C)[C@H](NC(=O)[C@H](CC(=O)O)NC(=O)[C@@H](NC(=O)[C@@H]1CCCN1C(=O)[C@@H](NC(=O)[C@@H](N)Cc1ccccc1)C(C)C)[C@@H](C)O)C(=O)NCC(=O)N[C@H]1CC[C@H]2CC[C@@H](C(=O)N[C@@H](C)C(=O)N[C@@H](Cc3ccccc3)C(N)=O)N2C1=O	inactive	–	inactive	–
CC(C)[C@H](NC(=O)[C@H](CC(=O)O)NC(=O)[C@@H](NC(=O)[C@@H]1CCCN1C(=O)[C@@H](NC(=O)[C@@H](N)Cc1ccccc1)C(C)C)[C@@H](C)O)C(=O)NCC(=O)N1CCC[C@H]1C(=O)NN(Cc1ccccc1)C(=O)N[C@@H](C)C(=O)N[C@@H](Cc1ccccc1)C(N)=O	–	–	–	5750
CC(C)[C@H](NC(=O)[C@H](CC(=O)O)NC(=O)[C@@H](NC(=O)[C@@H]1CCCN1)[C@@H](C)O)C(=O)NNC(=O)N1CCC[C@H]1C(=O)N[C@@H](Cc1ccccc1)C(=O)N[C@@H](C)C(=O)N[C@@H](Cc1ccccc1)C(N)=O (HELM PEPTIDE1{P.T.D.V.[O=C(NN[*:1])[*:2]].P.F.A.F.[am]}$$$$V2.0)	inactive	–	–	–
